Sampled rows, rich in hits. Any-hit rate of the full collection: about 2.3%.
pCIP destab = compounds decreasing mouse p/CIP protein stability; F442A p/CIP-EGFP cells, EGFP fluorescence, 16 h; 290,000 compounds, 0.01% hits; decrease of EGFP signal, % at 10 µM; AID 1984;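 active = EGFP signal decrease of at least 30% at 10 µM or well 3 SD below plate mean, unless failing retest; inactive = the rest, including hits failing retest or dose response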
CHT block = inhibitors of human choline transporter CHT | Q9GZV3 | CHT-expressing cells, membrane potential dye, choline response; active compounds read low | B-score at 10 µM | 310,000 compounds, 0.86% hits;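 active = B-score over 3 SD under the library average, and starting fluorescence ratio not unusually high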;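 also: choline stimulus applied at its EC90 after an EC20 pre-addition; B-score computed on integrated fluorescence ratio after choline addition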
GPR7 antag = blocks human GPR7 receptor signaling; inhibition, % at 4.4 µM; GPR7-expressing cells, fluorescence antagonist assay; 290,000 compounds, 1.1% hits; in the data active = inhibition above about 16%, passing the limit was not always enough;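 also: cells stimulated with the agonist NPW; 0% = agonist with vehicle and 100% = vehicle without agonist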
T cell HTS = modulates CD8 T cell binding to vesicles. 330,000 compounds, 0.068% hits. response (vesicle binding), % at 7 µM. 2C CD8+ T cell-vesicle binding, flow cytometry; active compounds read low;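 active = response, share of CD8 T cells binding vesicles, and their 90th percentile fluorescence all below set limits, cut at about 80% in these data, passing the limit was not always enough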;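 also: values below 100% mean blocked vesicle binding to the CD8+ T cells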
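Incubation: binding step 1.5 h, 37 °C, antibody labelling 20 min, ice; system: murine 2C transgenic CD8+ T lymphocytes; technique: cytometric PE anti-B7-1 and Alexa647 anti-CD8 signals after 1% paraformaldehyde fixation; also added: QL9-charged Drosophila Ld/ICAM-1/B7-1 vesicles; control set: naked versus QL9-loaded vesicles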
Pemphigus Ab inh = inhibitors of pemphigus antibody binding to human desmoglein-3. P32926. DSG3-coupled beads, scFv-anti-DSG3-GFP binding, flow cytometry; active compounds read low. binding (percent of control), % at 10 µM. 310,000 compounds, 0.48% hits. AID 588358;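 active = binding more than 3 SD below its plate's average and above zero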;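 also: hits lower antibody fragment binding to DSG3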
Target sequence (P32926 whole entry, looked up, the tested form may be a part): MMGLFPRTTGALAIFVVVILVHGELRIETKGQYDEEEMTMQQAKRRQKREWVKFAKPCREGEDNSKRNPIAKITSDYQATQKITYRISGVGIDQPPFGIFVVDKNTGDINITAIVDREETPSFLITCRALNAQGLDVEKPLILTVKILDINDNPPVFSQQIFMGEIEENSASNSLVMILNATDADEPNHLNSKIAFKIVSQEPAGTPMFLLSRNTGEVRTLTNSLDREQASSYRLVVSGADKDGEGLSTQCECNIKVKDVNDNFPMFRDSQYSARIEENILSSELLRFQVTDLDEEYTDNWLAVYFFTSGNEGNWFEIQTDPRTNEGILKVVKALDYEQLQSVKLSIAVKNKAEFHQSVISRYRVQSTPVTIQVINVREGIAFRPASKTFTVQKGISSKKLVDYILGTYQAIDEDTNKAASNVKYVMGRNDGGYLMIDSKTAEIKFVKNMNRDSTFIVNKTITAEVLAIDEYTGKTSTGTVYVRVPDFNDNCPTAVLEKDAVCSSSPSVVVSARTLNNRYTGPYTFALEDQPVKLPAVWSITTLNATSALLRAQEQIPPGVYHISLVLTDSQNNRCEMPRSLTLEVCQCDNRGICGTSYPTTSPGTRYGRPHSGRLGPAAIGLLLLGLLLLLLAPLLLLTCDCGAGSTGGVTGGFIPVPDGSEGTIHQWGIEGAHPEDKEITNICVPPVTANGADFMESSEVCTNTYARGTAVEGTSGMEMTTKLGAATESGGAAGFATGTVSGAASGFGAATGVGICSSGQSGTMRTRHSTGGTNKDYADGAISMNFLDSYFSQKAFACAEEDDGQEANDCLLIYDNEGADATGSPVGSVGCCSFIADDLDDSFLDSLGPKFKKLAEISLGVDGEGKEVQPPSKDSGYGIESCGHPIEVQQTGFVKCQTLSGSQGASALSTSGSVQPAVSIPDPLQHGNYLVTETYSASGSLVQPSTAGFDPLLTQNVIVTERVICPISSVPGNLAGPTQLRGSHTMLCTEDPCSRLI
CHT PAM = allosteric activators of human choline transporter CHT. Q9GZV3. CHT-expressing cells, membrane potential dye, choline EC20; active compounds read high; LV-AA mutant CHT in HEK293 cells. B-score at 10 µM. 310,000 compounds, 0.49% hits;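 active = initial fluorescence not abnormally high and integrated response B-score, plate-corrected, over 3 SD above library mean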
GPR7 antag cf = human GPR7 antagonism, confirmation assay. GPR7-expressing cells, calcium fluorescence antagonist mode. 2,400 compounds, 52% hits. shares compounds with GPR7 antag. inhibition, % at 4.4 µM. AID 1952; in the data active = inhibition above about 24%;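 also: stimulated with the GPR7 agonist NPW; 0% = agonist plus vehicle and 100% = vehicle alone without agonist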
MCHR1 antagonist = MCHR1 (human) antagonism in GPR7 counter-screen | MCHR1-expressing cells, fluorescence antagonist assay | 2,400 compounds, 62% hits | shares compounds with GPR7 antag | inhibition, % at 4.4 µM | AID 2148; in the data active = inhibition above about 22%;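 also: 0% = vehicle with agonist and 100% = vehicle without agonist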
Starred values were filed as active, the others as inactive; i = inactive; . = not tested or not shown.

SMILES	pCIP destab	CHT block	GPR7 antag	T cell HTS	Pemphigus Ab inh	CHT PAM	GPR7 antag cf	MCHR1 antagonist
COc1cccc(CNC(=O)c2cc(S(=O)(=O)N3CCCCC3)ccc2C)c1	.	.	.	.	103	.	.	.
CN(C)CCCNC(=O)c1ccc(-c2nc(-c3ccc(Cl)cc3)cs2)cc1	-8	i	41*	416	98	i	91*	92*
COC(=O)c1ccc(COc2ccc(-c3nnn(CC(=O)NC(C)(C)C)n3)cc2)cc1	-8	i	-3	0	94	i	.	.
O=C(COC(=O)CCS(=O)(=O)c1ccccc1)NNC(=O)c1ccc([N+](=O)[O-])cc1	.	.	.	.	95	.	.	.
O=C(NCc1cc2ccccc2[nH]1)C1CCC(=O)N(CC2CCCCC2)C1 (centres undefined)	.	.	.	.	102	.	.	.
COc1ccc(/C=C2/CC/C(=C\c3ccc(OC)c(OC)c3OC)C2=O)c(OC)c1OC	-4	i	23*	436	98	i	-1	67*
O=S1(=O)CCN(C2CCCCCC2)CC1	.	.	.	.	109	.	.	.
N#Cc1ccccc1CSc1ccc(-c2nc3ccccc3[nH]2)cn1	-29	i	31*	561	119	i	5	74*
O=C(c1ccccc1)c1ccc(Cn2cc(-c3ccccc3)nn2)cc1	-15	i	41*	300	103	i	47*	61*
O=[N+]([O-])c1ccc(CN2CCC(Cc3ccccc3)CC2)cc1	5	i	26*	865	93	i	13	33*
CC1C(=O)N(Cc2cn(CCC3OCCCO3)nn2)CCS(=O)(=O)N1Cc1ccc(-c2ccc(Cl)cc2)cc1 (centres undefined)	.	.	.	.	107	.	.	.
CN(C)S(=O)(=O)c1ccc(N2CCCC2)c(C(=O)NC(c2ccccc2)c2ccccc2)c1	3	i	25*	i	.	i	32*	22*
N#CCSc1nnc2sc3ccccc3n12	-10	i	-8	501	102	i	.	.
O=C(NCC(O)CO)c1ccc2[nH]c3ccccc3c2c1 (centres undefined)	-5	i	26*	372	102	i	0	15
Fc1ccc(-c2cc(C(F)(F)C(F)F)[nH]n2)cc1	-2	i	42*	547	99	i	64*	63*
O=C(CCn1c(=S)[nH]c2cc3c(cc2c1=O)OCO3)NCCc1ccccc1Cl	.	.	.	.	101	.	.	.
CCC1CCCCN1C(=O)c1sc2nc(C)nc(N(CC)CC)c2c1C (centres undefined)	3	i	25*	258	92	i	21	19
Cc1cccc2cc(CN(Cc3ccco3)C(=O)Nc3cccc(C#N)c3)c(Cl)nc12	-10	i	27*	419	121	i	39*	61*
O=C(O)c1cc(=S)nc[nH]1	.	.	.	.	92	.	.	.
c1ccc(CCn2nnnc2C(c2cccs2)N2CCN(Cc3ccc4c(c3)OCO4)CC2)cc1 (centres undefined)	-9	i	22*	146	104	i	21	34*
O=C(NCc1nc(-c2ccccc2)no1)Nc1ccc(F)cc1	-14	i	4	739	91	i	.	.
CC(C)NS(=O)(=O)c1ccc(CCC(=O)N2CCCCC2)cc1	7	i	23*	195	100	i	-12	2
O=C(Oc1cccc(NC(=O)c2ccccc2Cl)c1)c1ccc([N+](=O)[O-])cc1	-5	i	35*	534	107	i	43*	56*
COc1ccc([C@H]2C[C@@H](O)[C@H](n3cc(C4CC4)nn3)CN2C(=O)c2cccs2)cc1	.	.	.	.	101	.	.	.
Nc1ccn([C@@H]2O[C@H](CN=C3NS(=O)(=O)c4ccccc43)[C@@H](O)[C@H]2O)c(=O)n1	.	.	.	.	100	.	.	.
SMILES	pCIP destab	CHT block	GPR7 antag	T cell HTS	Pemphigus Ab inh	CHT PAM	GPR7 antag cf	MCHR1 antagonist
CCCCN(C)CC(O)Cn1cc(/C=C/C(=O)c2ccc(OCC)cc2)c2ccccc21 (centres undefined)	-9	i	32*	154	.	i	36*	55*
O=C(NCc1ccco1)c1sc2cc(Cl)ccc2c1Cl	-5	i	36*	849	125	i	22	31*
O=C(Nc1nc2c(F)cccc2s1)C1CC1	-1	i	29*	460	95	i	-4	12
Cc1ccc(OCCOCCNC(C)C)c(Br)c1	4	i	-6	145	101	i	.	.
Cc1ccc(S(=O)(=O)NNC(=O)c2sccc2-n2cccc2)cc1	-3	i	-10	112	.	i	.	.
CCC(C)(C)c1ccc(OCCCC[n+]2ccc(C)cc2)c(C(C)(C)CC)c1	-12	i	69*	158	.	i	74*	83*
NS(=O)(=O)c1ccc(NC(=O)CN2CCN(S(=O)(=O)c3cccs3)CC2)cc1	.	.	.	.	103	.	.	.
CC(=O)c1cccc(NC(=O)c2ccc(N(C)S(=O)(=O)c3ccc(C)cc3)cc2)c1	-9	i	30*	704	90	i	5	37*
CCOC(=O)c1cc2[nH]c3ccccc3c2[n+](-c2ccc([N+](=O)[O-])cc2)c1C	-6	i	23*	257	100	i	18	16
CN(C)CCCN(C(=O)/C=C/c1cccs1)c1nc2ccc(F)cc2s1	-10	i	29*	328	107	i	45*	28*
CCOc1c(Br)cc(C(=O)Nc2cccc(S(=O)(=O)N3CCOCC3)c2)cc1OC	.	.	.	.	96	.	.	.
COc1cc(CNCc2ccccn2)ccc1OCc1ccc(Cl)c(Cl)c1	-3	i	24*	266	.	i	23	68*
COc1ccc(C(=O)c2c(C)c3ccccc3n2CC(O)CNC(C)C)cc1 (centres undefined)	-5	i	21*	140	111	i	12	18
N=c1n(CCN2CCOCC2)c2ccccc2n1CC(O)COc1ccccc1 (centres undefined)	9	i	4	392	100	i	.	.
NC(=O)c1c(NC(=O)c2ccccc2F)sc2c1CCC2	.	.	.	.	100	.	.	.
O=c1[nH]c(C2CCCN(S(=O)(=O)c3ccccc3Cl)C2)nc2c1nnn2Cc1ccc2c(c1)OCCO2 (centres undefined)	-1	i	0	302	77*	i	.	.

From PubChem
